Source: ChEMBL document CHEMBL3425447, “Discovery of Orally Available Runt-Related Transcription Factor 3 (RUNX3) Modulators for Anticancer Chemotherapy by Epigenetic Activation and Protein Stabilization” (J Med Chem, 2015)

How the values were obtained:
[1] = Metabolic stability in mouse liver microsomes assessed as compound remaining at 1 uM after 30 mins byLC-ESI/MS/MS analysis in presence of NADPH; type: ADME; details: read-out: Stability
Method in brief: (§1)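 Compound at 1 µM incubated in triplicate with pooled mouse liver microsomes (0.5 mg/ml final) in 0.1 M potassium phosphate, pH 7.4, at 37°C, with or without 1 mM NADPH. Reactions stopped at 0 and 30 min with ice-cold acetonitrile containing internal standard. After centrifugation, supernatant analyzed by LC-ESI/MS/MS; percent remaining from analyte/IS peak-area ratios. Buspirone served as positive control.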

[2] = Metabolic stability in mouse liver microsomes assessed as compound remaining at 1 uM after 30 mins by LC-ESI/MS/MS analysis in absence of NADPH; type: ADME; details: read-out: Stability; method in brief: as §1
HEK293 [3] = test: Induction of myc-tagged RUNX3 acetylation in human HEK293 cells assessed as acetylated RUNX3 level at 1 uM after 24 hrs by immunoprecipitation analysis relative to TSA; type: functional
Method in brief: (§2)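 HEK293 cells (DMEM, 10% FBS) transfected with myc-RUNX3 vector using Lipofectamine 2000. Next day treated at 1 µM for 24 h. Lysates (HEPES pH 7.5, NP-40 buffer) immunoprecipitated with anti-myc antibody and protein G beads at 4°C. Immunoprecipitates western-blotted with anti-acetylated lysine antibody; relative acetylated RUNX3 quantified.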

HEK293 [4] = test: Induction of myc-tagged RUNX3 acetylation in human HEK293 cells assessed as RUNX3 level at 1 uM after 24 hrs by immunoprecipitation analysis relative to TSA; type: functional; method in brief: as §2
[5] = Growth inhibition of human HCT15 cells after 5 days by sulforhodamine B assay; type: functional; details: HCT-15, 120 h
[6] = Growth inhibition of human NUGC3 cells after 5 days by sulforhodamine B assay; type: functional; details: NUGC-3, 120 h
MDA-MB-231 = test: Growth inhibition of human MDA-MB-231 cells after 5 days by sulforhodamine B assay; type: functional; details: MDA-MB-231, 120 h
ACHN = test: Growth inhibition of human ACHN cells after 5 days by sulforhodamine B assay; type: functional; details: 120 h
Histone deacetylase = test: Inhibition of HDAC in human HeLa cell nuclear extract using Fluor de Lys as substrate incubated with compound for 30 mins by microtiter-plate reading flourimeter analysis; type: protein assay
NCI-H23 = test: Growth inhibition of human NCI-H23 cells after 5 days by sulforhodamine B assay; type: functional; details: NCI-H23, 120 h
[7] = Growth inhibition of human PC3 cells after 5 days by sulforhodamine B assay; type: functional; details: PC-3, 120 h
C2C12 = test: Induction of RUNX transcriptional activation in mouse C2C12-6xOSE2 cells at 1 uM after 24 hrs by luciferase reporter assay relative to FGF-2; type: functional
Method in brief: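 C2C12-6xOSE stable cells grown in DMEM with 10% FBS at 37°C, 5% CO2. Seeded at 1 × 10^4 cells/well; next day treated with compound or FGF-2 (1 µM each). After 24 h, luciferase measured with Bright-Glo. Activity expressed as percent of the FGF-2 positive-control response.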

[8] = Retention time of the compound by HPLC analysis; type: physicochemical

Compound | remaining at 0.5 h, 1 µM [1] | remaining at 0.5 h, 1 µM [2] | GI50 (MDA-MB-231) | GI50 (ACHN) | IC50 (Histone deacetylase) | GI50 (NCI-H23) | Retention_time [8] | fold change (FC) (HEK293 [3]) | fold change (FC) (HEK293 [4]) | GI50 [5] | GI50 [6] | GI50 [7] | Activity (C2C12)
O=C1CC2(CCCC2)CC(=O)N1CCCCN1CCN(c2ncccn2)CC1 [BUSPIRONE] | 0.4% | 101% | – | – | – | – | – | – | – | – | – | – | –
CCOc1ccccc1CCCn1cccc(/C=C/C(=O)NO)c1=O | 31.5% | 104% | 0.56 µM | 0.32 µM | 0.05 µM | 0.46 µM | 12.367 min | 37.2 | 13.7 | 0.66 µM | 0.47 µM | 0.18 µM | 105.5%
O=C(/C=C/c1cccn(CCCc2ccccc2Br)c1=O)NO | 24.2% | – | 2.89 µM | 1.92 µM | 0.48 µM | 1.88 µM | – | – | – | 1.58 µM | 1.5 µM | 1.86 µM | 162.8%
O=C(/C=C/c1cccn(CCc2ccncc2)c1=O)NO | – | – | > 10 µM | > 10 µM | > 10 µM | > 10 µM | – | – | – | > 10 µM | > 10 µM | > 10 µM | 19.6%
O=C(/C=C/c1cccn(Cc2ccccn2)c1=O)NO | – | – | > 10 µM | 6.44 µM | 0.46 µM | > 10 µM | – | – | – | > 10 µM | > 10 µM | 10.2 µM | 35.6%
O=C(/C=C/c1cccn(CCCc2cccc(Br)c2)c1=O)NO | 20.7% | 96.7% | 1.85 µM | 0.74 µM | 0.1 µM | 1.22 µM | – | 0.4 | 0.7 | 1.16 µM | 1.2 µM | 1.26 µM | 100.8%
CCc1ccccc1Cn1cccc(/C=C/C(=O)NO)c1=O | – | – | 6.95 µM | 3.24 µM | 0.23 µM | 4.96 µM | – | – | – | 3.93 µM | 5.41 µM | 5.02 µM | 52.3%
O=C(/C=C/c1cccn(Cc2ccccc2Br)c1=O)NO | – | – | 1.59 µM | 1.53 µM | 0.19 µM | 2.3 µM | – | – | – | 2.4 µM | 1.66 µM | 2.88 µM | 86%
O=C(/C=C/c1cccn(CCc2cccc(Br)c2)c1=O)NO | – | – | 4.9 µM | 2 µM | 0.16 µM | 3.3 µM | – | – | – | 7.29 µM | 1.99 µM | 3.58 µM | 74%

Now from value to compound, other results behind:

remaining at 0.5 h, 1 µM [1] | remaining at 0.5 h, 1 µM [2] | GI50 (MDA-MB-231) | GI50 (ACHN) | IC50 (Histone deacetylase) | GI50 (NCI-H23) | Retention_time [8] | Compound | fold change (FC) (HEK293 [3]) | fold change (FC) (HEK293 [4]) | GI50 [5] | GI50 [6] | GI50 [7] | Activity (C2C12)
11.1% | 96.5% | 0.72 µM | 0.7 µM | 0.07 µM | 0.69 µM | – | CCc1ccc(CCn2cccc(/C=C/C(=O)NO)c2=O)cc1 | 0.2 | 0.4 | 0.69 µM | 0.74 µM | 0.53 µM | 106%
59.6% | 105% | 2.05 µM | 2.34 µM | 0.07 µM | 1.05 µM | – | CCOc1ccc(CCn2cccc(/C=C/C(=O)NO)c2=O)cc1 | 0.2 | 0.8 | 1 µM | 1.28 µM | 0.14 µM | 119.5%
28.3% | 103% | 0.84 µM | 0.7 µM | 0.11 µM | 0.91 µM | – | CC(C)(C)c1ccc(CCn2cccc(/C=C/C(=O)NO)c2=O)cc1 | 0.1 | 1.2 | 0.71 µM | 0.47 µM | 0.5 µM | 104.7%
– | – | 6.39 µM | 2.14 µM | 0.36 µM | 3.04 µM | – | O=C(/C=C/c1cccn(CCc2ccc(Br)cc2)c1=O)NO | – | – | 8.6 µM | 2.83 µM | 4.84 µM | 53.5%
61.5% | 98.6% | 3.18 µM | 1.26 µM | 0.15 µM | 2.69 µM | – | COc1cccc(Cn2cccc(/C=C/C(=O)NO)c2=O)c1 | 17 | 2 | 2.6 µM | 1.69 µM | 1.82 µM | 200%
– | – | 2.23 µM | 1.83 µM | 0.38 µM | 1.78 µM | – | CC(C)(C)c1ccc(CCCn2cccc(/C=C/C(=O)NO)c2=O)cc1 | – | – | 1.42 µM | 1.31 µM | 1.48 µM | 34.4%
– | – | 4.92 µM | 9.49 µM | 0.42 µM | 3.01 µM | – | O=C(/C=C/c1cccn(Cc2ccncc2)c1=O)NO | – | – | > 10 µM | 9.19 µM | 9.17 µM | 69.1%
– | – | 2.49 µM | 1.48 µM | 0.1 µM | 3 µM | – | O=C(/C=C/c1cccn(Cc2ccc(Br)cc2)c1=O)NO | – | – | 4.31 µM | 2.11 µM | 1.88 µM | 99.2%
– | – | 3.68 µM | 1.54 µM | 0.1 µM | 2.35 µM | – | CCc1ccc(Cn2cccc(/C=C/C(=O)NO)c2=O)cc1 | – | – | 1.86 µM | 1.67 µM | 2.07 µM | 74.3%
– | – | 6.26 µM | 4.73 µM | 0.38 µM | 5.3 µM | – | COc1ccc(Cn2cccc(/C=C/C(=O)NO)c2=O)cc1 | – | – | 4.52 µM | 3.88 µM | 4.7 µM | 84.6%
– | – | 2.59 µM | 2.8 µM | 0.09 µM | 2.81 µM | – | CC(C)(C)c1ccc(Cn2cccc(/C=C/C(=O)NO)c2=O)cc1 | – | – | 2.4 µM | 1.82 µM | 3.04 µM | 46.4%
